≈ marks a conversion by molar mass, not a printed value.
Key:
[1] = system: Cutibacterium acnes; experiment: Antibacterial activity against drug-resistant Propionibacterium acnes EG7NS after 72 hrs; format: functional
Outline: (§1)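 MBC for P. acnes followed MIC assays by standard methodology. Samples were plated on Wilkins-Chalgren agar, incubated anaerobically in GENbox jars at 35 to 37°C, and examined for growth after 72 h.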

[2] = system: Cutibacterium acnes; experiment: Antibacterial activity against drug-resistant Propionibacterium acnes GE46EB after 48 hrs by broth microdilution method; format: functional
Outline: (§2)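 Broth microdilution MIC in Wilkins-Chalgren broth without lysed horse blood, following CLSI anaerobe guidelines. Plates were held in anaerobic jars with atmosphere generators (O2 <0.1% by 2.5 h, CO2 >15% by 24 h) at 35 to 37°C for 48 h. Growth was read with an illuminated plate reader and magnifying mirror.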

[3] = system: Staphylococcus aureus; experiment: Antibacterial activity against borderline oxacillin-resistant Staphylococcus aureus after 20 to 24 hrs by broth microdilution method
[4] = system: Cutibacterium acnes; experiment: Antibacterial activity against drug-resistant Propionibacterium acnes P429:1 (BC) after 48 hrs by broth microdilution method; format: functional; outline: as §2
[5] = system: Cutibacterium acnes; experiment: Antibacterial activity against drug-resistant Propionibacterium acnes SP64E after 48 hrs by broth microdilution method; format: functional; outline: as §2
[6] = system: Cutibacterium acnes; experiment: Antibacterial activity against drug-resistant Propionibacterium acnes OK8/97 after 48 hrs by broth microdilution method; format: functional; outline: as §2
[7] = system: Cutibacterium acnes; experiment: Antibacterial activity against drug-resistant Propionibacterium acnes P322:2 after 48 hrs by broth microdilution method; format: functional; outline: as §2
[8] = system: Streptococcus equi subsp. zooepidemicus; experiment: Antibacterial activity against Streptococcus equi subsp. zooepidemicus after 48 hrs by broth microdilution method; format: functional
[9] = system: Cutibacterium acnes; experiment: Antibacterial activity against drug-resistant Propionibacterium acnes P:413 after 48 hrs by broth microdilution method; format: functional; outline: as §2
[10] = system: Cutibacterium acnes; experiment: Antibacterial activity against drug-resistant Propionibacterium acnes GE4E after 72 hrs; format: functional; outline: as §1
[11] = system: Cutibacterium acnes; experiment: Antibacterial activity against drug-resistant Propionibacterium acnes SW101CDA after 48 hrs by broth microdilution method; format: functional; outline: as §2
[12] = system: Cutibacterium acnes; experiment: MBC/MIC ratio of Propionibacterium acnes P95; format: functional
Outline: (§3)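 MIC by CLSI broth microdilution in Wilkins-Chalgren broth in anaerobic jars (O2 <0.1%, CO2 >15%), read after 48 h at 35–37°C on an illuminated plate reader. For MBC, samples were plated onto Wilkins-Chalgren agar and incubated anaerobically for 72 h at 35–37°C before growth was scored.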

[13] = system: Staphylococcus epidermidis; experiment: Antibacterial activity against Staphylococcus epidermidis after 48 hrs by broth microdilution method; format: functional
[14] = system: Cutibacterium acnes; experiment: Antibacterial activity against drug-resistant Propionibacterium acnes SW26 after 48 hrs by broth microdilution method; format: functional; outline: as §2
[15] = system: Cutibacterium acnes; experiment: Antibacterial activity against drug-resistant Propionibacterium acnes P401:5 after 48 hrs by broth microdilution method; format: functional; outline: as §2
[16] = system: Propionibacterium granulosum; experiment: Antibacterial activity against drug-resistant Propionibacterium granulosum QK6/92 after 48 hrs by broth microdilution method
[17] = system: Cutibacterium acnes; experiment: Antibacterial activity against drug-resistant Propionibacterium acnes SW11 after 48 hrs by broth microdilution method; format: functional; outline: as §2
[18] = system: Cutibacterium acnes; experiment: Antibacterial activity against drug-resistant Propionibacterium acnes D-04/97 after 48 hrs by broth microdilution method; format: functional; outline: as §2
[19] = Antibacterial activity against Streptococcus dysgalactiae subsp. dysgalactiae after 48 hrs by broth microdilution method; format: functional
[20] = system: Cutibacterium acnes; experiment: Antibacterial activity against drug-resistant Propionibacterium acnes SW101T after 48 hrs by broth microdilution method; format: functional; outline: as §2
[21] = system: Corynebacterium diphtheriae; experiment: Antibacterial activity against Corynebacterium diphtheriae after 48 hrs by broth microdilution method; format: functional
Outline: (§4)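 Broth microdilution per CLSI in cation-adjusted Mueller-Hinton broth supplemented with 0.5% (vol/vol) Tween 80. Plates incubated at 35°C in ambient air for 44 to 48 h, then read visually. MICs in μg/ml; a geometric mean MIC was calculated across the corynebacterial strains.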

[22] = system: Cutibacterium acnes; experiment: Antibacterial activity against drug-resistant Propionibacterium acnes SW17 after 48 hrs by broth microdilution method; format: functional; outline: as §2
[23] = system: Cutibacterium acnes; experiment: MBC/MIC ratio of Propionibacterium acnes SW101T; format: functional; outline: as §3
[24] = system: Cutibacterium acnes; experiment: Antibacterial activity against drug-resistant Propionibacterium acnes P429:1 (SC) after 48 hrs by broth microdilution method; format: functional; outline: as §2
[25] = system: Cutibacterium acnes; experiment: Antibacterial activity against drug-resistant Propionibacterium acnes P95 after 48 hrs by broth microdilution method; format: functional; outline: as §2
[26] = system: Cutibacterium acnes; experiment: MBC/MIC ratio of Propionibacterium acnes GE4E; format: functional; outline: as §3
[27] = system: Cutibacterium acnes; experiment: Antibacterial activity against drug-resistant Propionibacterium acnes SW101T after 72 hrs; format: functional; outline: as §1
[28] = system: Streptococcus pyogenes; experiment: Antibacterial activity against Streptococcus pyogenes after 20 to 24 hrs by broth microdilution method
[29] = system: Cutibacterium acnes; experiment: Antibacterial activity against drug-resistant Propionibacterium acnes P425:1 after 48 hrs by broth microdilution method; format: functional; outline: as §2
[30] = system: Cutibacterium acnes; experiment: MBC/MIC ratio of Propionibacterium acnes SW3CD; format: functional; outline: as §3
[31] = system: Corynebacterium amycolatum; experiment: Antibacterial activity against Corynebacterium amycolatum after 48 hrs by broth microdilution method; format: functional; outline: as §4
[32] = system: Corynebacterium minutissimum; experiment: Antibacterial activity against Corynebacterium minutissimum after 48 hrs by broth microdilution method; format: functional; outline: as §4
[33] = system: Cutibacterium acnes; experiment: Antibacterial activity against drug-resistant Propionibacterium acnes EG3NS after 48 hrs by broth microdilution method; format: functional; outline: as §2
[34] = system: Cutibacterium acnes; experiment: Antibacterial activity against drug-resistant Propionibacterium acnes GE4E after 48 hrs by broth microdilution method; format: functional; outline: as §2
[35] = system: Propionibacterium granulosum; experiment: Antibacterial activity against drug-resistant Propionibacterium granulosum NCTC-11865 after 48 hrs by broth microdilution method; format: functional; conditions: Cutibacterium granulosum, NCTC-11865, 48 h; outline: as §2
[36] = system: Staphylococcus aureus; experiment: Antibacterial activity against methicillin-susceptible Staphylococcus aureus after 48 hrs by broth microdilution method; format: functional
[37] = system: Cutibacterium acnes; experiment: Antibacterial activity against drug-resistant Propionibacterium acnes FG7E after 48 hrs by broth microdilution method; format: functional; outline: as §2
[38] = system: Cutibacterium acnes; experiment: Antibacterial activity against drug-resistant Propionibacterium acnes EG13NS after 48 hrs by broth microdilution method; format: functional; outline: as §2
[39] = system: Cutibacterium acnes; experiment: Antibacterial activity against drug-resistant Propionibacterium acnes SW54EA after 48 hrs by broth microdilution method; format: functional; outline: as §2
[40] = system: Cutibacterium acnes; experiment: Antibacterial activity against drug-resistant Propionibacterium acnes SW3CD after 48 hrs by broth microdilution method; format: functional; outline: as §2
[41] = system: Cutibacterium acnes; experiment: MBC/MIC ratio of Propionibacterium acnes EG7NS; format: functional; outline: as §3
[42] = system: Cutibacterium acnes; experiment: Antibacterial activity against drug-resistant Propionibacterium acnes SW3CD after 72 hrs; format: functional; outline: as §1
[43] = system: Staphylococcus aureus; experiment: Antibacterial activity against methicillin-resistant Staphylococcus aureus after 20 to 24 hrs by broth microdilution method
[44] = system: Cutibacterium acnes; experiment: Antibacterial activity against drug-resistant Propionibacterium acnes EG7NS after 48 hrs by broth microdilution method; format: functional; outline: as §2
[45] = system: Cutibacterium acnes; experiment: Antibacterial activity against drug-resistant Propionibacterium acnes P95 after 72 hrs; format: functional; outline: as §1
[46] = system: Corynebacterium jeikeium; experiment: Antibacterial activity against Corynebacterium jeikeium after 48 hrs by broth microdilution method; format: functional; outline: as §4
[47] = system: Cutibacterium acnes; experiment: Antibacterial activity against drug-resistant Propionibacterium acnes SW10 after 48 hrs by broth microdilution method; format: functional; outline: as §2
[48] = system: Cutibacterium acnes; experiment: Antibacterial activity against drug-resistant Propionibacterium acnes SW16 after 48 hrs by broth microdilution method; format: functional; outline: as §2

Q: What does the source list for `CN(C)[C@@H]1C(O)=C(C(N)=O)C(=O)[C@@]2(O)C(O)=C3C(=O)c4c(O)cccc4[C@@](C)(O)[C@H]3C[C@@H]12` [TETRACYCLINE]?
A: MBC [1]: > 32 µg/mL; MIC [2]: 1 µg/mL (≈ 2.25 µM); MIC [3]: 3.17 µg/mL (≈ 7.13 µM); MIC [4]: 1 µg/mL (≈ 2.25 µM); MIC [5]: 1 µg/mL (≈ 2.25 µM); MIC [6]: 0.5 µg/mL (≈ 1.13 µM); MIC [7]: 32 µg/mL (≈ 72 µM); MIC [8]: 8 µg/mL (≈ 18 µM); MIC [9]: 16 µg/mL (≈ 36 µM); MBC [10]: > 32 µg/mL; MIC [11]: ≤ 0.06 µg/mL; Ratio [12]: >64; MIC [13]: 7.55 µg/mL (≈ 17 µM); MIC [14]: 0.5 µg/mL (≈ 1.13 µM); MIC [15]: 32 µg/mL (≈ 72 µM); MIC [16]: 1 µg/mL (≈ 2.25 µM); MIC [17]: 2 µg/mL (≈ 4.5 µM); MIC [18]: 1 µg/mL (≈ 2.25 µM); MIC [19]: 4.58 µg/mL (≈ 10.3 µM); MIC [20]: 32 µg/mL (≈ 72 µM); MIC [21]: 5.16 µg/mL (≈ 11.6 µM); MIC [22]: 0.25 µg/mL (≈ 0.563 µM); Ratio [23]: >1; MIC [24]: ≥ 32 µg/mL; MIC [25]: 0.5 µg/mL (≈ 1.13 µM); Ratio [26]: >16; MBC [27]: > 32 µg/mL; MIC [28]: 3.25 µg/mL (≈ 7.31 µM); MIC [29]: 16 µg/mL (≈ 36 µM); Ratio [30]: >32; MIC [31]: 5.16 µg/mL (≈ 11.6 µM); MIC [32]: 5.16 µg/mL (≈ 11.6 µM); MIC [33]: 0.5 µg/mL (≈ 1.13 µM); MIC [34]: 2 µg/mL (≈ 4.5 µM); MIC [35]: 0.5 µg/mL (≈ 1.13 µM); MIC [36]: 3.17 µg/mL (≈ 7.13 µM); MIC [37]: 32 µg/mL (≈ 72 µM); MIC [38]: 1 µg/mL (≈ 2.25 µM); MIC [39]: 0.5 µg/mL (≈ 1.13 µM); MIC [40]: 1 µg/mL (≈ 2.25 µM); Ratio [41]: >=533; MBC [42]: > 32 µg/mL; MIC [43]: 3.17 µg/mL (≈ 7.13 µM); MIC [44]: ≤ 0.06 µg/mL; MBC [45]: 32 µg/mL (≈ 72 µM); MIC [46]: 5.16 µg/mL (≈ 11.6 µM); MIC [47]: 0.5 µg/mL (≈ 1.13 µM); MIC [48]: 0.25 µg/mL (≈ 0.563 µM)

— ChEMBL document CHEMBL1143835, “Antipropionibacterial activity of BAL19403, a novel macrolide antibiotic” (2007)
